# Assay outcomes from PubChem.
# RGS4 block: human RGS4 inhibition. HEK293 M3R/RGS4 inducible, Fluo-4 calcium flux; active compounds read high; triggered by carbachol at its EC20. B-score at 10 µM. hit rate 0.45% among 310,000. AID 463165;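 active means B-score, a plate-corrected calcium signal, over three deviations above library mean, with baseline fluorescence within five deviations of library mean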;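 further: RGS4 expression induced by doxycycline in cells with stable M3 receptor; B-score is computed from the integrated fluorescence ratio over baseline after carbachol; higher B-score means a larger calcium signal and so more RGS4 inhibition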
# Target sequence (P49798 whole entry, looked up): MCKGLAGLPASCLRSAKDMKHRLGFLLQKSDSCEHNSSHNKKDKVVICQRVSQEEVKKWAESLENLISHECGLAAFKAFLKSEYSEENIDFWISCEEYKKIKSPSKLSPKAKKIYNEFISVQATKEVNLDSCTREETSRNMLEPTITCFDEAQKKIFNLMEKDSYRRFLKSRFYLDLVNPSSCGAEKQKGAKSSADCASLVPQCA
# RGS4 pot: RGS4 potentiation or activation. HEK293 M3R/inducible RGS4, carbachol calcium flux Fluo4; active compounds read low. B-score at 10 µM. hit rate 0.92% among 310,000;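 active means B-score of the integrated calcium signal more than 4 SD below the library mean, with starting fluorescence not abnormally high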;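 further: negative B-score means reduced calcium response which marks RGS4 activation or potentiation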
#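 Material: Inducible-RGS4 HEK293 cells carrying M3 receptor; also added: carbachol at ECmax as muscarinic agonist stimulus; incubation: compound preincubation 20 min at room temperature before agonist; signal: Fluo4-AM (2 µM) calcium-flux fluorescence, kinetic read; measure: integrated calcium ratio converted to B score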
# MrgX1 antagonist: human MrgX1 receptor antagonism, primary screen; Q96LB2; AID 588676; MRGX1-HEK293 calcium flux, Fluo-4, BAM8-22 antagonism; active compounds read low; hit rate 1.3% among 310,000; B-score at 10 µM;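 active means calcium-response B-score plate-corrected more than 3 library SD below zero, starting fluorescence within 5 deviations, no agonist response on first addition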;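 further: peak minus trough fluorescence over baseline after final BAM8-22 challenge near maximal dose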
# Target sequence (Q96LB2 whole entry, looked up): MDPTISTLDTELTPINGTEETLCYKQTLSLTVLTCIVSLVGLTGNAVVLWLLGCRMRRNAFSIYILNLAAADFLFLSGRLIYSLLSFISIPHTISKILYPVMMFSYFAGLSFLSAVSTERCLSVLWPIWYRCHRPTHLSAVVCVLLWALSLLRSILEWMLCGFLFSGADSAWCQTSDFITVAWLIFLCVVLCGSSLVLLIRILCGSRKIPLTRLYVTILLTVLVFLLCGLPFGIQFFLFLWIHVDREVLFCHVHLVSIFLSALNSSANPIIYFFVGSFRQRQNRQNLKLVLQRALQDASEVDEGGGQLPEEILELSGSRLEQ
# MrgX1 agonist: human MrgX1 receptor agonism, primary screen. Q96LB2. MrgX1-HEK293 cells, Fluo-4 calcium fluorescence, agonist mode; active compounds read high. B-score at 10 µM. hit rate 0.44% among 310,000. AID 588627;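 active means calcium response B-score plate-corrected fluorescence ratio at least 3 library SD, with starting fluorescence B-score inside 5 SD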
#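 Material: HEK293 cells stably expressing human MrgX1 receptor | Quantity: 15,000 cells per well | Times: Cells plated overnight, dye loaded 0.5 h 37 °C, 0.5 h room temperature | Measured by: Kinetic Fluo-4 NW fluorescence of intracellular calcium | Control set: Positive and negative controls per plate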
# MrgX1 allo act: human MrgX1 positive allosteric modulation, primary screen; Q96LB2; MrgX1-HEK293, Fluo-4 calcium flux, FDSS; active compounds read high; B-score at 10 µM; hit rate 0.63% among 310,000;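 active means plate-corrected calcium response at least 3 library SD above typical, normal starting fluorescence, not activating the receptor alone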;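 further: compound read alongside a low EC10 to EC30 dose of BAM8-22 agonist; peak minus trough fluorescence over baseline measured at the second addition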
# MrgX1 ag reconf: reconfirmed activator of human MrgX1 receptor signaling; shares compounds with MrgX1 agonist; MrgX1-HEK293, Fluo-4 calcium fluorescence, FDSS; activation, % at 10 µM; hit rate 78% among 600; AID 602412;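 active means calcium signal rise, corrected for plate position, at least 3 library SD high, with starting brightness within 5 such deviations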
# HEK293 Ca flux: MrgX1 antagonist counter-screen hit in parental HEK293 cells; shares compounds with MrgX1 antagonist; Fluo-4 calcium fluorescence, FDSS; fluorescence ratio F(max-min)/F0 at 10 µM; hit rate 2% among 4,000;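 active means duplicate-averaged calcium fluorescence ratio at least three times the standard deviation of buffer wells, a nonspecific response in parental cells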
# HEK293 Ca counter: MrgX1 allosteric activator counter-screen hit in parental HEK293 cells. AID 624114. parental HEK293 calcium flux, Fluo-4 fluorescence ratio; active compounds read high. hit rate 0.4% among 4,000. fluorescence ratio F(max-min)/F0 at 10 µM. shares compounds with MrgX1 antagonist;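 active means calcium fluorescence ratio, averaged over duplicates, at least 3 SD of the buffer-well ratio, meaning a nonspecific response in receptor-free cells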;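 further: untransfected parental HEK293 lacking MrgX1 used as counterscreen for MrgX1 allosteric activators; fluorescence change taken during the second addition on a kinetic imager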
# HEK293 Ca cntr2: counter-screen for MrgX1 activators: effect in parental HEK293 cells; hit rate 8.7% among 4,000; Fluo-4 calcium fluorescence (FDSS); active compounds read high; fluorescence ratio F(max-min)/F0 at 10 µM; shares compounds with MrgX1 antagonist; AID 624115;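 active means calcium fluorescence ratio at least three times the spread of buffer wells, meaning a non-specific response in parental cells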
# * hit, by the source's call; i = inactive; nt = no result shown. Rows were chosen to be rich in hits. Some 3.5% of all compounds tested hit in one or more screens of this group.
SMILES,RGS4 block,RGS4 pot,MrgX1 antagonist,MrgX1 agonist,MrgX1 allo act,MrgX1 ag reconf,HEK293 Ca flux,HEK293 Ca counter,HEK293 Ca cntr2
O=C(CSc1nc2ccc([N+](=O)[O-])cc2s1)NCC1CCCO1 (stereo unspecified),i,i,i,i,i,nt,nt,nt,nt
COc1ccc(/C(O)=C/c2nc3ccc(C(=O)NCCc4cccc(C)c4)cc3[nH]c2=O)cc1OC,i,i,i,28*,i,i,i,i,i
O=C(COc1cccc(NC(=O)c2ccccc2)c1)c1ccccc1,i,i,i,i,i,nt,nt,nt,nt
Cc1c2ccccc2nc2c(F)c(NC(C)C)c(F)c(F)c12,i,i,i,i,i,nt,nt,nt,nt
CCc1ccc(CNc2ccc3c(c2)ncn3CC)cc1,i,i,i,30*,i,166%*,i,i,i
CCOC(=O)C1(CC2CCCCO2)CCN(Cc2cc3ccccc3[nH]2)CC1 (stereo unspecified),i,i,i,113*,i,651%*,i,i,95*
CN(Cc1ccccc1)CC1CCCN(CCc2ccccc2F)C1 (stereo unspecified),i,i,i,i,i,nt,nt,nt,nt
CC(=O)OC1CC2(C)/C(=N\O)CCC2C2CCc3cc(O)ccc3C12 (stereo unspecified),i,i,i,i,i,nt,nt,nt,nt
Cc1ccccc1CNc1nnnn1C,i,i,i,i,i,nt,nt,nt,nt
Cc1ccc(N2C=Nc3ccc(C)c4nc(C)cc2c34)cc1,i,i,i,28*,i,98%*,i,i,i
Cc1nc(Nc2ccc(S(N)(=O)=O)cc2)sc1C(=O)Nc1ccccc1,i,i,i,32*,i,227%*,i,i,i
Cc1cc(N2CCCCC2)nc(NCc2ccccc2)n1,i,i,i,83*,i,340%*,i,i,i
CSc1nnc(-c2cc(Br)ccc2N=Cc2c(C)[nH]n(-c3ccccc3)c2=O)c(=O)[nH]1,i,i,i,i,i,nt,nt,nt,nt
O=C(/C=C/c1ccccc1)NC(=S)NNC(=O)Cc1cccs1,i,i,i,71*,i,262%*,i,i,73*
O=C(Nc1nnc(-c2ccccc2Cl)o1)c1nc2ccccc2s1,i,i,i,103*,i,433%*,i,i,84*
Cc1occc1C(=O)NNC(=S)NC(=O)COc1ccc(Cl)cc1Cl,i,-9.1*,i,71*,i,193%*,i,i,i
Cc1ccc(C(=O)NNC(=S)NC(=O)c2ccco2)cc1,i,i,i,135*,i,681%*,i,i,123*
COc1ccc(N(CC(=O)NCCSCc2ccc(C)cc2)S(=O)(=O)c2ccccc2)cc1,i,i,i,i,i,nt,nt,nt,nt
COc1ccc2cc(CCNS(=O)(=O)c3c(C)cc(C)cc3C)c(=O)[nH]c2c1,i,i,i,i,i,nt,nt,nt,nt
CCn1ncc(Br)c1C(=O)Nc1sc2c(c1C(=O)OC)CCC2,i,i,i,i,i,nt,nt,nt,nt
Cc1cc(OC(=O)c2ccccc2)n(CCC#N)n1,i,i,i,38*,i,195%*,i,i,i
CN(C1CCCCC1)S(=O)(=O)c1cccc(C(=O)OCC(=O)NC2CCCc3ccccc32)c1 (stereo unspecified),i,i,i,i,i,nt,nt,nt,nt
CC(C)Oc1ccccc1-c1cc(C(=O)N/N=C/c2cccnc2)c2ccccc2n1,i,i,i,i,i,nt,nt,nt,nt
CN(C)c1ccc(NC(=O)C2C3C=CC(C3)C2C(=O)O)cc1 (stereo unspecified),i,i,i,i,i,nt,nt,nt,nt
C=CCOC(=O)C1=C(C)OC(N)=C(C#N)C1c1ccccc1F (stereo unspecified),i,i,i,27*,i,173%*,i,i,i
SMILES,RGS4 block,RGS4 pot,MrgX1 antagonist,MrgX1 agonist,MrgX1 allo act,MrgX1 ag reconf,HEK293 Ca flux,HEK293 Ca counter,HEK293 Ca cntr2
COc1ccc(CC(=O)O/N=C(\N)Cc2ccc(OC)cc2)cc1,i,i,i,i,i,nt,nt,nt,nt
COc1ccc(-c2csc(NC(=O)C3COc4ccccc4O3)n2)cc1OC (stereo unspecified),i,i,i,i,i,nt,nt,nt,nt
COc1ccccc1/C=C/C=C(\C#N)C(=O)NC(C)c1ccccc1 (stereo unspecified),i,i,i,i,i,nt,nt,nt,nt
Cc1sc(NC(=O)C2CCCCC2C(=O)O)c(C(N)=O)c1-c1ccc(C(C)(C)C)cc1 (stereo unspecified),i,i,i,95*,i,299%*,i,i,68*
CCc1cc(=S)n2c([nH]c3ccccc32)c1C#N,i,i,i,43*,i,284%*,i,i,93*
CN(c1ccccc1)c1nc(N2CCCC2)nc(-n2ccnc2)n1,i,i,i,48*,i,171%*,i,i,51*
COc1ccc(-c2nn(C)c(=O)c3ccccc23)cc1CNC(=O)NC1CCCCC1,i,i,i,i,i,nt,nt,nt,nt
COC(=O)C1=C(CSc2nc3c(cc2C#N)CN(C)CC3)OC(N)=C(C#N)C1c1ccccc1F (stereo unspecified),i,i,i,42*,i,265%*,i,i,57*
CN(C)CCOC1c2ccccc2CCc2ccc3ccccc3c21 (stereo unspecified),i,i,i,57*,i,142%*,i,i,i
CCCCC(=O)NC(=S)Nc1cccc(C(=O)O)c1,i,i,i,32*,i,i,i,i,i
COc1ccc(-n2c(O)c(/C=N/NS(=O)(=O)c3cc(C)ccc3C)c3ccccc3c2=O)cc1OC,i,-7.7*,i,130*,i,322%*,0.32*,i,132*
N#C/C(=C\c1ccc(OCc2ccc(Br)cc2)cc1)C(=O)Nc1cccc(C(=O)O)c1,i,i,i,i,i,nt,nt,nt,nt
Cc1cccn2c(NC(=O)c3ccccc3F)c(-c3ccccc3)nc12,i,i,i,i,i,nt,nt,nt,nt
CCSc1nnc2ccc(-c3ccc(C)cc3)nn12,i,i,i,i,i,nt,nt,nt,nt
ClCC1=Nc2ccccc2Cc2ccccc21,i,i,i,29*,i,111%*,i,i,i
NC(=O)CSc1nnc2ccc(-c3ccc(F)cc3)nn12,i,i,i,i,i,nt,nt,nt,nt
CCOC(=O)C1=NN(C(=O)c2ccccc2)C(O)(c2ccc(C)cc2)C1 (stereo unspecified),i,i,i,i,i,nt,nt,nt,nt
